Bioassay records as filed in PubChem.
Rpn11 block = inhibitors of human proteasome Rpn11; hit rate 0.59% among 360,000; inhibition, % at 20 µM; O00487; human 26S proteasome, Ub4-pepOG fluorescence polarization; 20S core pre-blocked with epoxomicin;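 active means inhibition at 20 µM, scaled to each plate's controls, above about 33%, limit read from the data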
TPT1 inhibitor = blocks Candida albicans tRNA 2'-phosphotransferase; recombinant caTPT1, FP RNA substrate dephosphorylation; inhibition, % at 5 µM; hit rate 0.81% among 300,000; AID 1962;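 active means inhibition above the mean of all tested compounds plus 3 SD, set per screening campaign, cut at about 24% in these data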;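 further: plate controls were DMSO alone for no effect and ferristatin control at 100 nM for full effect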
CSN deneddyl inh = CSN deneddylation inhibition; Purified CSN, SCF-Nedd8-OG deneddylation, fluorescence polarization; hit rate 0.38% among 360,000; inhibition, % at 12.5 µM; Q92905;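 active means pattern-corrected inhibition above about 35%, with an unprinted fluorescence ratio check between 0.5 and 1.5, limit read from the data, passing the limit was not always enough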;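 further: 0% = enzyme with substrate and 100% = substrate without enzyme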
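Test system: Human Csn5 produced in HEK293T cells | Compound: 12.5 µM single point | Times: 90 min, room temperature | Signal: Fluorescence polarization readout | Read-out basis: % inhibition of substrate cleavage by Csn5 | Controls: no-enzyme wells high, enzyme-with-substrate wells low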
XiGFP reactiv = X-chromosome reactivation activator. XiGFP mouse fibroblasts, % GFP-positive cells imaging, 3 d; cells co-treated with 5-aza-dC sensitizer; scaled so ellipticine positive control = 100%. hit rate 0.055% among 360,000. activation, % at 7.58 µM;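 active means mean normalized replicate activation at least 10% and every replicate at or above 10%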;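 further: 0% = median of on-plate neutral control wells and 100% = ellipticine 6 µM median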
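System: SV40-immortalized XiGFP fibroblast cells, line 68-5-11 / Incubation: 3-day compound exposure, then 15 min fixation at room temperature / Compound: single concentration per compound, delivered by pin transfer / Buffer or medium: DMEM plus 5-aza-dC sensitizer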
aDG glyco act = increases alpha dystroglycan glycosylation; activation, % at 10 µM; AID 624168; hit rate 0.22% among 360,000; Pro5-aDG cells, alpha-DG glycosylation AlphaScreen (IIH6); 0% Pro5, 100% B10-LARGE cell signal;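 active means activation of at least 8% versus controls, or a plate z-score of at least 8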;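 further: Pro5 are CHO cells carrying HIG-tagged alpha-DG that lacks glycosylation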
HNF4A DNA FP = change in binding of human HNF4 alpha to DNA. P41235. activity change, % at 10 µM. AID 1224865. HNF4a-FITC DNA binding, fluorescence polarization, 1 h. hit rate 0.3% among 360,000; in the data active means activity change above about 30%, passing the limit was not always enough
Target sequence (P41235 whole entry, looked up): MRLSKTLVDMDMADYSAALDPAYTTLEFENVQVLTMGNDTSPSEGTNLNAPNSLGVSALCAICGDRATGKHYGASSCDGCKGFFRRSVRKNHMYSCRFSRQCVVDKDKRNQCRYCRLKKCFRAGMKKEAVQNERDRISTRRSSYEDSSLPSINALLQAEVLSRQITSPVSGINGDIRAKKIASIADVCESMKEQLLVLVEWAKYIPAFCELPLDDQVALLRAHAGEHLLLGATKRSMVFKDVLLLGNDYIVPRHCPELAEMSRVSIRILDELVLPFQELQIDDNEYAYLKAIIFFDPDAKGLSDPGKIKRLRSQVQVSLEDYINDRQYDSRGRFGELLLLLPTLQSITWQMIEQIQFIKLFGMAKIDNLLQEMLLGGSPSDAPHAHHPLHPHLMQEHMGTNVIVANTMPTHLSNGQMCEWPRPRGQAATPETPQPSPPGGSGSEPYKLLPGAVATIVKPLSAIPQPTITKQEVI
caTPT1 confirm = TPT1 (C. albicans) inhibition, confirmation; shares compounds with TPT1 inhibitor; recombinant caTPT1, fluorescence polarization, RNase T1 coupled; inhibition, % at 5 µM; hit rate 74% among 2,400;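 active means inhibition above the primary screen limit, the mean inhibition of all tested compounds plus 3 SD, cut at about 25% in these data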
RNase T1 inh = counter-screen for TPT1 inhibitors: inhibitors of Aspergillus oryzae RNase T1; shares compounds with TPT1 inhibitor; RNase T1 cleavage, fluorescence polarization, 1536-well; inhibition, % at 5 µM; hit rate 83% among 2,400;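 active means inhibition above the solvent-only control well mean plus 3 SD, limit set per screening run, cut at about 23% in these data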;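 further: plate controls were DMSO wells with enzyme for no effect and wells without RNase T1 for full effect; inhibitors block cleavage so intact labeled substrate keeps polarization high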
Target sequence (P00651 whole entry, looked up): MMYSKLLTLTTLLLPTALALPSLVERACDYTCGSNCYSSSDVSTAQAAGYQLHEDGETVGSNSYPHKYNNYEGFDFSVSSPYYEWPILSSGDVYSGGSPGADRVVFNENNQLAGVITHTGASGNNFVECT
An asterisk follows results filed as active; / = no result given. This is a sample that favours compounds with a hit; in the whole collection about 1.3% have one here.

SMILES	Rpn11 block	TPT1 inhibitor	CSN deneddyl inh	XiGFP reactiv	aDG glyco act	HNF4A DNA FP	caTPT1 confirm	RNase T1 inh
O=c1oc(-c2cccs2)nc2sc3c(c12)CCCC3	1	1	-1	/	0	5	/	/
O=C1c2ccccc2C(=O)c2c(NCc3cccnc3)cccc21	2	-2	2	/	0	5	/	/
O=C(O)Cn1cc(/C=c2/sc3nc4ccccc4n3c2=O)c2ccccc21	37	39*	5	0	0	28	28*	37*
COc1ccc(NC(=O)C(c2ccccc2F)n2c(=O)c(-c3ccco3)nc3ccccc32)cc1 (stereo unspecified)	/	/	6	0	0	16	/	/
COc1ccc(S(=O)(=O)N(C)C[C@@H]2Oc3ccc(NC(=O)C4CC4)cc3C(=O)N([C@@H](C)CO)C[C@@H]2C)cc1	/	/	/	-1	/	/	/	/
CN(C)C(=O)C[C@@H]1CC[C@@H](NC(=O)C2CC2)[C@@H](CO)O1	/	/	/	0	/	/	/	/
Cc1ccc(NC(=O)CN2C(=O)N/C(=C/c3ccc(C)s3)C2=O)cc1	/	71*	58*	0	0	101	66*	76*
CC[C@@H](C)[C@H](NC(=O)CNC(=O)Cc1c(C)c2c(cc(C)c3c(C)coc32)oc1=O)C(=O)O	-3	51*	0	0	0	2	6	7
COc1cc(/C=N/NC(=O)CC#N)cc(Br)c1O	18	27*	1	0	0	-2	16	19
C[C@@H]1CN([C@H](C)CO)C(=O)c2cc(NC(=O)c3ccncc3)ccc2O[C@@H](C)CCCCO[C@@H]1CN(C)S(=O)(=O)c1cccs1	/	/	/	0	/	/	/	/
Cc1onc(-c2ccccc2)c1C(=O)N/N=C/c1ccco1	-6	1	0	0	0	5	/	/
Cn1cc(/C=C2\SC(=S)N(NC(=O)c3ccccc3Cl)C2=O)c2ccccc21	-35	76*	25	0	0	82	176*	162*
Cc1ccc(/C=N/NC(=O)CN2CCN(S(=O)(=O)c3ccc(Br)cc3)CC2)s1	-1	0	-16	0	1	2	/	/
O=C(Nc1ccccc1F)N1C[C@@H]2N[C@H](C1)C2c1ccc(/C=C/c2ccccc2)cc1 (stereo partly specified)	/	/	/	0	/	/	/	/
CCn1c(CCNC(=O)c2ccc(Cl)c(Cl)c2)nnc1SCCOc1ccc(OC)cc1	-5	25*	0	/	0	-3	4	7
O=C(N/N=C/c1ccc2c(c1)OCO2)c1sc2cccc(Cl)c2c1Cl	1	-3	-1	/	0	-7	/	/
O=S(=O)(c1ccc(NC(=S)N/N=C/c2c3ccccc3cc3ccccc23)cc1)N1CCOCC1	18	73*	3	0	-1	28	99*	104*
CO[C@H]1CN(C)C(=O)c2cc(NC(=O)C3CCOCC3)ccc2OC[C@@H](C)N(Cc2nccs2)C[C@@H]1C	/	/	/	0	/	/	/	/
C[C@@H]1CCCCO[C@@H](CN(C)C(=O)Nc2cccc3ccccc23)[C@H](C)CN([C@@H](C)CO)C(=O)c2cc(NC(=O)C3CCCCC3)ccc2O1	/	/	/	-1	/	/	/	/
C=CCNC(=O)/C(C#N)=C\c1cc(Cl)c(O)c(OCC)c1	20	25*	0	0	0	4	34*	42*
CCOc1ccc(N2C(=O)/C(=C/c3cc(OC)c(OC)c(OC)c3)N(CC(=O)OC)C2=S)cc1	0	4	6	/	0	0	/	/
C[C@H](CO)N1C[C@H](C)[C@@H](CN(C)C(=O)Nc2ccccc2)Oc2ccc(NS(=O)(=O)c3ccc(Cl)cc3)cc2CC1=O	/	/	/	0	/	/	/	/
CO[C@@H]1CN(C)C(=O)c2cc(NS(C)(=O)=O)ccc2OC[C@H](C)NC[C@H]1C	/	/	/	0	/	/	/	/
O=C(CCN1C(=O)/C(=C\c2ccccc2)SC1=S)N1CCCCC1	17	2	1	0	0	0	/	/
C=CCN1C(=O)[C@@H]2Cc3c([nH]c4ccccc34)C(c3ccc(O)cc3)N2C1=S (stereo partly specified)	/	78*	31	/	0	46*	62*	73*
SMILES	Rpn11 block	TPT1 inhibitor	CSN deneddyl inh	XiGFP reactiv	aDG glyco act	HNF4A DNA FP	caTPT1 confirm	RNase T1 inh
C[C@H](CO)N1C[C@H](C)[C@@H](CN(C)C(=O)Nc2ccc(C(F)(F)F)cc2)OCCCC[C@H](C)Oc2ccc(NC(=O)NC3CCCCC3)cc2C1=O	/	/	/	0	/	/	/	/
Cc1cccc(N2CCN(C(=O)CCN3C(=S)NC(C)(C)CC3C)CC2)c1C (stereo unspecified)	6	-1	-5	0	0	2	/	/
COc1ccc(N=Cc2sc(O)c3ccccc23)cc1	/	147*	82	/	0	80	120*	116*
O=C(O)CN1C(=O)/C(=C\c2cn(CC(=O)N3CCOCC3)c3ccccc23)SC1=S	/	181*	154	0	0	194	150*	144*
COc1cc(/C=N/NC(=O)Cc2ccc(Br)cc2)cc(OC)c1O	-3	-2	-4	0	0	-1	/	/
COC(=O)c1ccc(-c2ccco2)n1Cc1nc(-c2ccc(OC)c(OC)c2)oc1C	12	3	4	/	0	-1	/	/
Cc1ccccc1S(=O)(=O)N1C[C@H]2CON(C)[C@H]2C[C@H]1c1cccc(-c2ccccc2)c1	-2	/	1	0	0	-3	/	/
COC(=O)c1cccc(Cn2c(Cl)c(/C=N/Nc3ccccc3C)sc2=O)c1	34	29*	0	/	-1	14	35*	42*
Cc1noc(C)c1NC(=O)N(C)C[C@H]1Oc2c(NC(=O)Nc3ccccc3)cccc2C(=O)N([C@@H](C)CO)C[C@H]1C	/	/	/	0	/	/	/	/
Cc1cc(/C=C2/C(=O)N(C)C(=S)N2C)c(C)n1C1CC1	8	30*	6	0	0	12	46*	55*
COc1ccc(C2C(C#N)=C(N)N(c3cccnc3)C3=C2C(=O)CCC3)cc1Cn1cc([N+](=O)[O-])cn1 (stereo unspecified)	29	37*	5	/	1	28	43*	55*
C/C(=N\Nc1ccc([N+](=O)[O-])cc1)c1ccc(O)cc1	/	94*	14	0	1	51*	91*	100*
CNC[C@@H]1Oc2ccc(NC(=O)Nc3c(C)noc3C)cc2CC(=O)N([C@@H](C)CO)C[C@H]1C	/	/	/	-1	/	/	/	/
